Active and inactive are the calls of the source. The calls are words filed in the database; no cut-off is given here. Square brackets hold non-standard residues; d marks the D form. Peptide text beside a SMILES is read from it. * marks the point of attachment. Fumaroyl(GlyGlyPheOH) = O=C(/C=C/C(=O)*)NCC(=O)NCC(=O)N[C@@H](Cc1ccccc1)C(=O)O; Chg = N[C@H](C(=O)O)C1CCCCC1; Dap = NC[C@H](N)C(=O)O

Usually inhibition stands for the change of the read-out against control, counted positive when it falls. The term Ki denotes the dissociation constant of the complex between target and ligand, obtained from inhibition or displacement. One may read the IC50 as the concentration that inhibits the measured activity by half.

Assay [1] has as its target Rhodesain (Trypanosoma brucei rhodesiense) (UniProt Q95PM0). Kind of assay: Inhibition of Trypanosoma brucei rhodesiense recombinant rhodesain at 200 uM.
Assay [2] shares this target. Put plainly: Inhibition of Trypanosoma brucei rhodesiense rhodesain after 12 hrs by fluorescence spectroscopy-based on-bead assay. The arrangement: concentration or dose not given beside the values. The settings on record: concentration not given here. An outline of the steps: (§1)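 Library members on resin (PEGA, theoretical loading 0.40 mmol/g; added as DMSO suspension, 0.64 mM final inhibitor) preincubated with enzyme 12 h, then Cbz-Phe-Arg-AMC 40 μM added; AMC release followed by fluorescence (ex 380/em 460 nm). Kinetics compared with inhibitor-free amino-PEGA resin.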

The target in assay [3] is T1, Cathepsin B (Homo sapiens, UniProt P07858). Put plainly: Inhibition of human liver cathepsin B at 100 uM.
Assay [4] is described as follows: Inhibition of Plasmodium falciparum recombinant falcipain-2 expressed in Escherichia coli […] using Cbz-Leu-Arg-AMC as substrate by spectrofluorometry.
Assay [5] in a line: Inhibition of Plasmodium falciparum falcipain-2 after 12 hrs by fluorescence spectroscopy-based on-bead assay. Further details: concentration or dose not given beside the values. The settings on record: concentration not given here. The essentials: as §1
Another assay addresses Rhodesain (Trypanosoma brucei rhodesiense, UniProt Q95PM0). Put plainly: Inhibition of Trypanosoma brucei rhodesiense recombinant rhodesain.
In a further assay the target is Procathepsin L (Bos taurus, UniProt P25975). Kind of assay: Inhibition of bovine spleen cathepsin L. The essentials: (§2)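 Cathepsin L (bovine spleen) or B (human liver) hydrolysis of Cbz-Phe-Arg-AMC (40 μM) followed by fluorescence for 5-10 min without preincubation at 0.1-80 μM inhibitor, 10% DMSO final.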
Chain of Procathepsin L (P25975 whole entry): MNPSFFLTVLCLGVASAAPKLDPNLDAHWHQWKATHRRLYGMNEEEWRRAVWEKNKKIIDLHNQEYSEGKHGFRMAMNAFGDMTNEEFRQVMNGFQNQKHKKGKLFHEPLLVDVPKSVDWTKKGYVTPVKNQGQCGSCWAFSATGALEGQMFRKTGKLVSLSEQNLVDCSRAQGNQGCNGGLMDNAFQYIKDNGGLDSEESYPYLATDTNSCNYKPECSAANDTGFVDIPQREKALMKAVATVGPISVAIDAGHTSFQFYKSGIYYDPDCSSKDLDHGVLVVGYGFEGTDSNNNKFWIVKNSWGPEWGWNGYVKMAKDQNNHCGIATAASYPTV
Assay [6] relates to Plasmodium falciparum. Put plainly: Inhibition of Plasmodium falciparum recombinant falcipain-2 expressed in Escherichia coli at 100 uM after 20 min by spectrofluorometry. An outline of the steps: (§3)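 Single-point screen at 100 μM inhibitor (final). Recombinant enzyme in 50 mM acetate pH 5.5, 5 mM EDTA, 200 mM NaCl, 5 mM DTT, 10% DMSO final; Cbz-Phe-Arg-AMC 40 μM (or Cbz-Leu-Arg-AMC 25 μM) hydrolysis followed by fluorescence (ex 380/em 460 nm). % inhibition = 100(1 − vi/vc) from progress-curve slopes vs DMSO control; at least two independent assays.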

The target in assay [7] is Rhodesain (Trypanosoma brucei rhodesiense) (UniProt Q95PM0). Kind of assay: Inhibition of Trypanosoma brucei rhodesiense recombinant rhodesain at 100 uM. An outline of the steps: as §3
Chain of Rhodesain (Trypanosoma brucei rhodesiense) (Q95PM0 1-450): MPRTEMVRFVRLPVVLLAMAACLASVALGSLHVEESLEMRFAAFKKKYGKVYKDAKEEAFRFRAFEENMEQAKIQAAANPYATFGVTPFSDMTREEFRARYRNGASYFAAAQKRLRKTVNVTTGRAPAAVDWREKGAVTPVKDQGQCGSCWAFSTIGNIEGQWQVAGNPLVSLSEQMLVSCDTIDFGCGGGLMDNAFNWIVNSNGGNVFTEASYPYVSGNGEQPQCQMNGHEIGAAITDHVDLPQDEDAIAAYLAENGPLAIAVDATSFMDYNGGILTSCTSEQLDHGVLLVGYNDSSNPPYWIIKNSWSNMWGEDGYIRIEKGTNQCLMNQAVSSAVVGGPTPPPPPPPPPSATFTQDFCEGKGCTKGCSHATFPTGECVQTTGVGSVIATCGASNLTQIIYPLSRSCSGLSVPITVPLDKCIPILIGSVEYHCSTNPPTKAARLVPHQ
A short description of assay [8]: Inhibition of Plasmodium falciparum recombinant falcipain-2 expressed in Escherichia coli after 20 min using Cbz-Phe-Arg-AMC as substrate by spectrofluorometry. To be noted: in the assay text read “over 5-10 min” for “after 20 min”. An outline of the steps: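 Continuous assay without preincubation. Recombinant falcipain-2 in 50 mM acetate pH 5.5, 5 mM EDTA, 200 mM NaCl, 5 mM DTT, 10% DMSO final; Cbz-Phe-Arg-AMC (40 μM, Km 21.5 μM) or Cbz-Leu-Arg-AMC (25 μM, Km 8.4 μM). Fluorescence monitored 5-10 min at 0.1-80 μM inhibitor. Ki from Dixon plot, corrected to zero substrate; at least two independent assays.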

Assay [9] deals with Plasmodium falciparum. Put plainly: Antiplasmodial activity against Plasmodium falciparum FCBR by fluorometric method. Type of assay: functional, organism-based, FCBR/Columbia.
The target of assay [10] is T1, Cathepsin B. Put plainly: Inhibition of human liver cathepsin B. An outline of the steps:
as §2

The target in assay [11] is T1, Cathepsin B. Put plainly: Inhibition of human liver cathepsin B at 200 uM measured before dialysis. The essentials: (§4)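 Human liver cathepsin B activity measured with 200 μM inhibitor before and after 3 h of continuous dialysis against assay buffer, to test reversibility.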
The test system of assay [12] is Trypanosoma brucei brucei. Put plainly: Antitrypanosomal activity against Trypanosoma brucei brucei. Format: functional, organism-based.
The target of assay [13] is T1, Cathepsin B. Put plainly: Inhibition of human liver cathepsin B at 200 uM measured after dialysis. The essentials:
as §4

A short description of assay [14]: Inhibition of Plasmodium falciparum falcipain-2 by fluorescence enzyme assay.
The mark [15] stands for this setting: Plasmodium falciparum, FCBR/Columbia, read-out: IC50.

Chain of Rhodesain (Q95PM0 whole entry): as the sequence (Q95PM0 1-450) above

Turning to `N=C(N)c1ccc(OCCCCCOc2ccc(C(=N)N)cc2)cc1`, the inhibition in assay [1] came to 28%.
Take `CC(C)C[C@H](NC(=O)[C@H](C)NC(=O)/C=C/C(=O)N[C@@H](C)C(=O)NCC(=O)N[C@@H](Cc1ccccc1)C(=O)O)C(=O)N[C@@H](CC(C)C)C(=O)N[C@H](C(N)=O)C(C)C` (HELM PEPTIDE1{[C[C@H](NC(=O)/C=C/C(=O)[*:2])C(=O)NCC(=O)N[C@@H](Cc1ccccc1)C(=O)O].A.L.L.V.[am]}$$$$V2.0): the inhibition was found to be 67% in assay [2]; 45% against Cathepsin B [3]; 58% in [5]; 86% in the assay on Plasmodium falciparum [6]; 96% in assay [7]. Also, the figures for the Ki (in assay [4]; on Rhodesain; on Procathepsin L) were 9.5 µM, 1.3 µM and 33.6 µM, respectively.
In the case of `CC(C)C[C@H](NC(=O)[C@H](C)NC(=O)/C=C/C(=O)NCC(=O)NCC(=O)N[C@@H](Cc1ccccc1)C(=O)O)C(=O)N[C@@H](CC(C)C)C(=O)N[C@H](C(N)=O)C(C)C` (HELM PEPTIDE1{[O=C(/C=C/C(=O)[*:2])NCC(=O)NCC(=O)N[C@@H](Cc1ccccc1)C(=O)O].A.L.L.V.[am]}$$$$V2.0), the inhibition in assay [2] is 65%; at Cathepsin B [3] it was 38%; in assay [5], 55%; in the assay on Plasmodium falciparum [6], 73%; in assay [7], 99%. Also, the results for the Ki on Rhodesain and at Procathepsin L were 1 µM and 30.7 µM, respectively.
With `CC(C)C[C@H](NC(=O)[C@H](Cc1ccccc1)NC(=O)/C=C/C(=O)NCC(=O)NCC(=O)N[C@@H](Cc1ccccc1)C(=O)O)C(=O)N[C@@H](CC(C)C)C(=O)N[C@H](C(N)=O)C(C)C` (HELM PEPTIDE1{[O=C(/C=C/C(=O)[*:2])NCC(=O)NCC(=O)N[C@@H](Cc1ccccc1)C(=O)O].F.L.L.V.[am]}$$$$V2.0), the Ki amounted to 0.8 µM in assay [8], 22.9 µM at Cathepsin B [10], 0.2 µM at Rhodesain and 34.8 µM on Procathepsin L. For the same compound, the inhibition in assay [2] amounted to 69%; against Cathepsin B [3] it was 73%; in [5], 69%; in the assay on Plasmodium falciparum [6], 100%; in assay [7], 68%. For the same compound, the IC50 result in the assay on Plasmodium falciparum [9] is “Not Active”.
Consider `CC(C)[C@H](NC(=O)[C@H](C)NC(=O)[C@@H](NC(=O)[C@H](CC(N)=O)NC(=O)/C=C/C(=O)NCC(=O)NCC(=O)N[C@@H](Cc1ccccc1)C(=O)O)C1CCCCC1)C(N)=O` (HELM PEPTIDE1{[O=C(/C=C/C(=O)[*:2])NCC(=O)NCC(=O)N[C@@H](Cc1ccccc1)C(=O)O].N.[O=C([C@@H](N[*:1])C1CCCCC1)[*:2]].A.V.[am]}$$$$V2.0), for which the Ki in [8] is 12.2 µM; on Cathepsin B [10], 22.2 µM; on Rhodesain, 0.4 µM. The inhibition in assay [2] was 26%; on Cathepsin B [3] it was 78%; in assay [5], 73%; with Plasmodium falciparum [6], 79%; in assay [7], 98%. In addition, in the assay with Plasmodium falciparum [9] (setting [15]), the IC50 stood at 75 µM.
In the case of `CC(C)[C@H](NC(=O)[C@@H](NC(=O)[C@@H](NC(=O)[C@H](CC(N)=O)NC(=O)/C=C/C(=O)NCC(=O)NCC(=O)N[C@@H](Cc1ccccc1)C(=O)O)C1CCCCC1)C(C)C)C(N)=O` (HELM PEPTIDE1{[O=C(/C=C/C(=O)[*:2])NCC(=O)NCC(=O)N[C@@H](Cc1ccccc1)C(=O)O].N.[O=C([C@@H](N[*:1])C1CCCCC1)[*:2]].V.V.[am]}$$$$V2.0), the Ki in assay [8] was determined as 5.2 µM; at Cathepsin B [10], 1.4 µM; on Rhodesain it was 0.08 µM; at Procathepsin L, 37.5 µM. In addition, the inhibition in assay [2] was determined as 46%; on Cathepsin B [11] it was 74%; on Cathepsin B [3], 100%; in assay [5] it was 61%; with Plasmodium falciparum [6], 90%; in [7], 96%. In addition, the inhibition against Cathepsin B [13] came out at 73%. For the same compound, the values for the IC50 result (in assay [12]; in the assay with Plasmodium falciparum [9] (setting [15])) were “Not Active” and 32 µM, respectively.
With `CC(C)[C@H](NC(=O)[C@@H](NC(=O)[C@@H](NC(=O)[C@H](CCC(N)=O)NC(=O)/C=C/C(=O)NCC(=O)NCC(=O)N[C@@H](Cc1ccccc1)C(=O)O)C1CCCCC1)C(C)C)C(N)=O` (HELM PEPTIDE1{[O=C(/C=C/C(=O)[*:2])NCC(=O)NCC(=O)N[C@@H](Cc1ccccc1)C(=O)O].Q.[O=C([C@@H](N[*:1])C1CCCCC1)[*:2]].V.V.[am]}$$$$V2.0), the results for the Ki (in assay [8]; at Rhodesain) were 1.5 µM and 0.08 µM, respectively. Also, the inhibition in [2] amounted to 53%; at Cathepsin B [3] it was 81%; in [5] it was 51%; with Plasmodium falciparum [6], 83%; in assay [7], 99%. The results for the IC50 result (in [12]; with Plasmodium falciparum [9] (setting [15])) were “Not Active” and 27 µM, respectively.
As to `CC(=O)NC[C@H](NC(=O)/C=C/C(=O)NCC(=O)NCC(=O)N[C@@H](Cc1ccccc1)C(=O)O)C(=O)N[C@@H](CC(C)C)C(=O)N[C@@H](CC(C)C)C(=O)N[C@H](C(N)=O)C(C)C` (HELM PEPTIDE1{[O=C(/C=C/C(=O)[*:2])NCC(=O)NCC(=O)N[C@@H](Cc1ccccc1)C(=O)O].[O=C([C@H](CN[*:3])N[*:1])[*:2]].L.L.V.[am]}|PEPTIDE2{[ac]}$PEPTIDE1,PEPTIDE2,2:R3-1:R2$$$V2.0), the inhibition in assay [2] came out at 60%; in [5], 54%; in the assay on Plasmodium falciparum [6], 79%; in assay [7], 87%. In addition, the inhibition result on Cathepsin B [3] is “inactive”. The Ki in assay [4] worked out at 11.8 µM; at Rhodesain it was 1.8 µM; at Procathepsin L, 40 µM.
In the case of `CC(=O)NC[C@H](NC(=O)/C=C/C(=O)NCC(=O)NCC(=O)N[C@@H](Cc1ccccc1)C(=O)O)C(=O)N[C@H](C(=O)N[C@@H](C)C(=O)N[C@H](C(N)=O)C(C)C)C1CCCCC1` ({Fumaroyl(GlyGlyPheOH)}-[Dap](Ac)[Chg]AV-NH2), the Ki in assay [8] amounted to 7 µM; on Cathepsin B [10] it was 12.4 µM; on Rhodesain it was 0.3 µM. For the same compound, the inhibition in assay [2] came out at 25%; against Cathepsin B [3], 83%; in [5], 23%; with Plasmodium falciparum [6], 83%; in [7], 95%. The IC50 entry in assay [12] is “Not Active”; with Plasmodium falciparum [9] (setting [15]), 22 µM.
In [14], `CC(C)C[C@H](NC(=O)[C@H]1O[C@@H]1C(=O)O)C(=O)NCCCCN=C(N)N` [E-64] came in with a Ki of 0.29 µM.
As for `NCCCC(N)(C(=O)O)C(F)F` (stereo not drawn) [EFLORNITHINE], the IC50 in assay [12] (Trypanosoma brucei, read-out: IC50) worked out at 30.7 µM. Also, the inhibition in assay [7] was 31%.

These data come from ChEMBL document CHEMBL1155459, “On-bead screening of a combinatorial fumaric acid derived peptide library yields antiplasmodial cysteine protease inhibitors with unusual peptide sequences” (J Med Chem, 2009).
